Columns and labels:
Saccharomyces cerevisiae [1] = experiment: Substrate activity against yeast hexokinase as 1:1 Mg complexes at 5.0 mM
How it was run: (§1)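 Hexokinase activity read at 22 °C as A340 change, coupled to glucose-6-phosphate dehydrogenase, in 0.05 M Tris-HCl pH 7.6 with 6.6 mM MgCl2, 10 mM α-D-glucose and 0.93 mM NADP. Donor was 5.0 mM MgATP derivative (1:1 Mg complex) in place of ATP. Yeast HK was isoelectric-focused. Rat HK I and III came from electrofocused liver extract, HK II from dialysed muscle extract.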

[2] = biological target: T1, Hexokinase-3 (Rattus norvegicus) (UniProt P27926); experiment: Time dependent inhibition of Hexokinase type III activity after 6 h, at 22 degrees celsius, at 5 mM
T1 sequence (whole entry): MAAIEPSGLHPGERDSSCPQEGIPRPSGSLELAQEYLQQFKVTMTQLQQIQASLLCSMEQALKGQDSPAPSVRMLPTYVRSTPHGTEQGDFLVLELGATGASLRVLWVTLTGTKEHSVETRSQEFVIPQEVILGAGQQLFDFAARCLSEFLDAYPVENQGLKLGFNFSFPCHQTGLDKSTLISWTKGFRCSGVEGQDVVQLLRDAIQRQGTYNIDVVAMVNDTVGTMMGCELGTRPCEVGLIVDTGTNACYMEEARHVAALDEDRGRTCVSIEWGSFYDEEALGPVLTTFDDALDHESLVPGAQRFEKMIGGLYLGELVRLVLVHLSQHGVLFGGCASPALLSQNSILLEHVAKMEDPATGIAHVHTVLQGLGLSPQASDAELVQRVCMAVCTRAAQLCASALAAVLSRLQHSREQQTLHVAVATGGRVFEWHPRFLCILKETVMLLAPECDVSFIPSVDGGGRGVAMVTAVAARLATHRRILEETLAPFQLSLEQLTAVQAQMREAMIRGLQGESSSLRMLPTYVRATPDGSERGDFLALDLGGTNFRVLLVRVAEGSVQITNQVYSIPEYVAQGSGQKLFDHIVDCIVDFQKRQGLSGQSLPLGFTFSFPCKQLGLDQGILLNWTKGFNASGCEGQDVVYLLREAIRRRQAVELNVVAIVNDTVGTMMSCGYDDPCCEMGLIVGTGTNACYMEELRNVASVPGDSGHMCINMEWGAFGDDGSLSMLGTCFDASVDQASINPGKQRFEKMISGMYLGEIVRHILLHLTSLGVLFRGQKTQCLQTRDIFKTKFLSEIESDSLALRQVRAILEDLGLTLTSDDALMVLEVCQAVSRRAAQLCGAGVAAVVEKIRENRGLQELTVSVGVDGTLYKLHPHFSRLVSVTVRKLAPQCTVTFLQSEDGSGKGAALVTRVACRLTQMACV

[3] = biological target: Thymidine kinase (Escherichia coli) (UniProt P23331); experiment: Compound was tested for the loss of thymidine kinase activity from Escherichia coli after 6 hr at 0 degrees C at 10 mM
Sequence of Thymidine kinase (Escherichia coli) (P23331 whole entry, looked up): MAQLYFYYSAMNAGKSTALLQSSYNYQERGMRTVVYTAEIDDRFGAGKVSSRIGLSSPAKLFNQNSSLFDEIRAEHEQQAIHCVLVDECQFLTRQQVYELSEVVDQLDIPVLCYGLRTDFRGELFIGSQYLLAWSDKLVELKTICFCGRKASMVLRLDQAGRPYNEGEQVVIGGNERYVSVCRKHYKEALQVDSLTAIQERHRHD

[4] = biological target: T2, Hexokinase-2 (Rattus norvegicus) (UniProt P27881); experiment: Substrate activity against Rat hexokinase II as 1:1 Mg complex at 5.0 mM; how it was run: as §1
T2 sequence (whole entry): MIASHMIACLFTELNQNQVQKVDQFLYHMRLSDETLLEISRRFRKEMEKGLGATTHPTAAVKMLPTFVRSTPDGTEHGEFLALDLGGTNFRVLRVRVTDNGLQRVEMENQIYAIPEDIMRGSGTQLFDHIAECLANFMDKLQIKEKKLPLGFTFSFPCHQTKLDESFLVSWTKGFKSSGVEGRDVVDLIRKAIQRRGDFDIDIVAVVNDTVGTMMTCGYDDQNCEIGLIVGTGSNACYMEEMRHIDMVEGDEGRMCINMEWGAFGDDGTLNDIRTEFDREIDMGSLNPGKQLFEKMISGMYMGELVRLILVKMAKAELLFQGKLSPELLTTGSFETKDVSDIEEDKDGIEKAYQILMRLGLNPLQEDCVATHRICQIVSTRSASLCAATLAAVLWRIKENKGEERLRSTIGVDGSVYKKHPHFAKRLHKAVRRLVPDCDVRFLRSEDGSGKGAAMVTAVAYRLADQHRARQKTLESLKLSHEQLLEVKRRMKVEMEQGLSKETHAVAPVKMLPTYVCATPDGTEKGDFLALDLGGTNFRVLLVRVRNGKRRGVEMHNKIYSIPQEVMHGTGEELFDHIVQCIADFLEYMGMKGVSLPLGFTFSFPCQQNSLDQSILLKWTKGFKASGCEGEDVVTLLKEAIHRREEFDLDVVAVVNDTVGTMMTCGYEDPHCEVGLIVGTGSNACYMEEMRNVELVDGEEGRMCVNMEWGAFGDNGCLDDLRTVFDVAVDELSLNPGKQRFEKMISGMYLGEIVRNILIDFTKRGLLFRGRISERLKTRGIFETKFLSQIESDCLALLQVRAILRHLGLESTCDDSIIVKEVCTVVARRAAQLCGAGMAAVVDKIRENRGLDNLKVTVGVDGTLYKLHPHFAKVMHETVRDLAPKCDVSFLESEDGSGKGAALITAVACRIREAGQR

[5] = biological target: T3, Hexokinase-1 (Rattus norvegicus) (UniProt P05708); experiment: Substrate activity for rat hexokinase I as 1:1 Mg complex at 5.0 mM; how it was run: as §1
T3 sequence (whole entry): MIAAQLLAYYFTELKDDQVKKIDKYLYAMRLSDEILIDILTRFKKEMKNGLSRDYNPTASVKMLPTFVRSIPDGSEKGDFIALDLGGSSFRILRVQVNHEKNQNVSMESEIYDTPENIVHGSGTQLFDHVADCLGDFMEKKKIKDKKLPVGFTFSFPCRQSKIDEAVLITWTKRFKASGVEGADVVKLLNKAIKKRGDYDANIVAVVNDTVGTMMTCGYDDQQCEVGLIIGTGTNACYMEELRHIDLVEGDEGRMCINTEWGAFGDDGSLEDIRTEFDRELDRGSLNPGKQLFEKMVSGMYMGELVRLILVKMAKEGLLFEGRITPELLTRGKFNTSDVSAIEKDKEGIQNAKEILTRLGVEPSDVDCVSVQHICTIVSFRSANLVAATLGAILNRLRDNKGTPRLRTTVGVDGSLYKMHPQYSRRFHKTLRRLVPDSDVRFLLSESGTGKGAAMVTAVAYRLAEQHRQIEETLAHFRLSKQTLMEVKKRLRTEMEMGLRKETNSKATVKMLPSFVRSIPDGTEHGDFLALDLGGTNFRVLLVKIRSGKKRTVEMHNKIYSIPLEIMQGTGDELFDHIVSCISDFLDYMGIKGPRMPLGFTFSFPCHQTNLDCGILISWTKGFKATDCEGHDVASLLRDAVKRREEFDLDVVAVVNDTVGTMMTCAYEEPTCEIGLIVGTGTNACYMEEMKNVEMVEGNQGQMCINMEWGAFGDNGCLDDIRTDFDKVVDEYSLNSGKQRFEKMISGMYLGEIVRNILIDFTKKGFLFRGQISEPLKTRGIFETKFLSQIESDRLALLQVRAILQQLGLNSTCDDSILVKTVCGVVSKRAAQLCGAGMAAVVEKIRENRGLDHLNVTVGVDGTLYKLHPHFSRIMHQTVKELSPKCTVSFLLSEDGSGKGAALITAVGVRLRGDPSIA

[6] = biological target: T1, Hexokinase-3 (Rattus norvegicus); experiment: Substrate activity for rat hexokinase III as 1:1 Mg complex at 5.0 mM; how it was run: as §1
[7] = Tested for the velocity of 2.8 mM compound relative to that of 2.8 mM MgATP in the assay
How it was run: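 E. coli TK substrate test. 0.5 h after adding inhibitor, the mixture was diluted to 2.8 mM derivative in thymidine assay medium without ATP and with 1.42 mM MnCl2. Incubated 15 min at 37 °C, in the linear range. [14C]TMP formed was compared with that from 2.8 mM ATP under the same conditions.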

[8] = biological target: Thymidine kinase (Escherichia coli) (UniProt P23331); experiment: Compound was tested for the lose of thymidine kinase activity after 6 hr, at 0 degrees celsius, with 10 mM ATP derivative. values were expressed in percent
[9] = biological target: Thymidine kinase (Escherichia coli) (UniProt P23331); experiment: Compound was tested for the initial inhibition of thymidine kinase by 1.4 mM compound in the presence of 5.7 mM ATP in Escherichia coli
Saccharomyces cerevisiae [10] = experiment: Time dependent inhibition of hexokinase activity after 6 hr, at 22 degrees celsius, with 5 mM ATP derivative in yeast.
[11] = biological target: T2, Hexokinase-2 (Rattus norvegicus); experiment: Time dependent inhibition of hexokinase 2 activity after 6 h, at 5 mM compound
[12] = biological target: T3, Hexokinase-1 (Rattus norvegicus); experiment: Time dependent inhibition of Hexokinase type I activity after 6 h, at 22 degrees celsius, at 5 mM compound

Relative velocity (Saccharomyces cerevisiae [1]) | inhibition [2] [%] | inhibition [3] [%] | Relative velocity [4] | Relative velocity [5] | Relative velocity [6] | Velocity [7] [%] | inhibition [8] [%] | inhibition [9] [%] | inhibition (Saccharomyces cerevisiae [10]) [%] | inhibition [11] [%] | inhibition [12] [%] | Structure (SMILES)
 |  |  |  |  |  | 55 | 0 | 1 | 0 |  |  | CN(CCCCN(C)c1ncnc2c1ncn2[C@@H]1O[C@H](COP(=O)(O)OP(=O)(O)OP(=O)(O)O)[C@@H](O)[C@H]1O)C(=O)CCCCCCNC(=O)CI
0.94 | 0 |  | 0.43 | 0.63 | 1.02 | > 14 | 44 | 8 | 0 | 0 | 0 | CN(CCCN(C)C(=O)CCCNc1ncnc2c1ncn2[C@@H]1O[C@H](COP(=O)(O)OP(=O)(O)OP(=O)(O)O)[C@@H](O)[C@H]1O)C(=O)CCCNC(=O)CI
 | 0 |  |  |  |  | 71 | 0 |  | 0 |  | 0 | O=C(CI)NCCCCCC(=O)NCCCCNc1ncnc2c1ncn2[C@@H]1O[C@H](COP(=O)(O)OP(=O)(O)OP(=O)(O)O)[C@@H](O)[C@H]1O
 | 0 |  | 0.6 | 1.12 | 1.25 |  |  |  | 0 |  | 0 | CC(=O)NCCCCCCCCNc1ncnc2c1ncn2[C@@H]1O[C@H](COP(=O)(O)OP(=O)(O)OP(=O)(O)O)[C@@H](O)[C@H]1O
 |  |  |  |  |  | 41 | 0 | 12 | 0 | 0 | 0 | O=C(CI)NCCCCCCC(=O)NCCCCCCNc1ncnc2c1ncn2[C@@H]1O[C@H](COP(=O)(O)OP(=O)(O)OP(=O)(O)O)[C@@H](O)[C@H]1O
1 | 0 |  | 0.91 | 1.3 | 2.02 | 36 | 0 | 0 | 0 | 0 | 0 | O=C(CI)NCCCC(=O)NCCCCCCNc1ncnc2c1ncn2[C@@H]1O[C@H](COP(=O)(O)OP(=O)(O)OP(=O)(O)O)[C@@H](O)[C@H]1O
 | 0 |  |  |  |  | 53 | 0 | 1 | 0 | 0 | 0 | O=C(CI)NCCC(=O)NCCCCCCNc1ncnc2c1ncn2[C@@H]1O[C@H](COP(=O)(O)OP(=O)(O)OP(=O)(O)O)[C@@H](O)[C@H]1O

The next lines start with the compound.

Structure (SMILES) | Relative velocity (Saccharomyces cerevisiae [1]) | inhibition [2] [%] | inhibition [3] [%] | Relative velocity [4] | Relative velocity [5] | Relative velocity [6] | Velocity [7] [%] | inhibition [8] [%] | inhibition [9] [%] | inhibition (Saccharomyces cerevisiae [10]) [%] | inhibition [11] [%] | inhibition [12] [%]
Nc1ncnc2c1nc(NCCCCCCCCNC(=O)CI)n2[C@@H]1O[C@H](COP(=O)(O)OP(=O)(O)OP(=O)(O)O)[C@@H](O)[C@H]1O | 0.54 | 0 | 0 | 0.82 | 1.16 | 1.81 |  |  |  |  |  | 
CN(CCCCCCN(C)c1ncnc2c1ncn2[C@@H]1O[C@H](COP(=O)(O)OP(=O)(O)OP(=O)(O)O)[C@@H](O)[C@H]1O)C(=O)CCCCCNC(=O)CI |  |  |  |  |  |  | 49 | 0 | 5 |  |  | 
CC(=O)NCCCCCC(=O)N(C)CCCCN(C)c1ncnc2c1ncn2[C@@H]1O[C@H](COP(=O)(O)OP(=O)(O)OP(=O)(O)O)[C@@H](O)[C@H]1O |  |  | 0 |  |  |  | 41 |  |  |  |  | 
CN(CCCCN(C)c1ncnc2c1ncn2[C@@H]1O[C@H](COP(=O)(O)OP(=O)(O)OP(=O)(O)O)[C@@H](O)[C@H]1O)C(=O)CCCNC(=O)CI | 1.2 | 0 |  | 0.35 | 0.88 | 0.93 | > 33 | 60 | 0 | 0 | 0 | 0
Nc1ncnc2c1nc(NCCNC(=O)CI)n2[C@@H]1O[C@H](COP(=O)(O)OP(=O)(O)OP(=O)(O)O)[C@@H](O)[C@H]1O |  | 0 |  |  |  |  |  |  |  |  | 0 | 0
Nc1ncnc2c1nc(NCCCCCCNC(=O)CI)n2[C@@H]1O[C@H](COP(=O)(O)OP(=O)(O)OP(=O)(O)O)[C@@H](O)[C@H]1O |  | 0 |  |  |  |  |  |  |  | 0 | 0 | 0
Nc1ncnc2c1nc(NCCCCNC(=O)CI)n2[C@@H]1O[C@H](COP(=O)(O)OP(=O)(O)OP(=O)(O)O)[C@@H](O)[C@H]1O |  | 0 |  |  |  |  |  |  |  |  | 0 | 0
